# Measurements collected from several papers.
# Each line is one published result; the experiments were not run side by side.
# Target: Casein kinase I isoform gamma-2 (CSNK1G2, Homo sapiens, UniProt P78368)
SMILES,read-out,method,concentration,remaining binding
O=C(c1ccc(Nc2ncc(Cl)c(-c3cc4ccccc4s3)n2)cc1)N1CCC(N2CCCC2)CC1,binding,competition with immobilised ligand,1 µM,100%
CNC(=O)[C@@H]1CC[C@@H](n2c(-c3ccc4cnccc4c3)nc3ccc(C(=O)NCc4cccc(C(N)=O)c4)cc32)C1,binding,competition with immobilised ligand,1 µM,97%
O=C1CCc2cc(Nc3cc(OC4CCOCC4)c([N+](=O)[O-])cc3Cl)ccc2N1,cell-free assay,competition with immobilised ligand,1 µM,88%
N[C@H]1CCN(c2nccc(-c3cnn4ncccc34)n2)C1,binding,,1 µM,98%
Cn1nc(C(F)(F)F)cc1-c1cnc(N2CCc3cc(S(=O)(=O)Nc4c(F)cc(Cl)cc4F)cc(N4CCCC4=O)c32)nc1,cell-free assay,competition with immobilised ligand,1 µM,100%
CN(C)c1nccc(-c2cnn3ncccc23)n1,binding,,1 µM,85%
N#CC1(c2ccccn2)CCN(Cc2cc(C(=O)N3CCCC3)c(=O)n3ccccc23)CC1,cell-free assay,competition with immobilised ligand,1 µM,76%
COc1ccnn2ncc(-c3ccnc(N(C)C)n3)c12,binding,,1 µM,81%
COc1cnc(Nc2cccc(S(N)(=O)=O)c2)nc1N1CCN(c2ccccc2)CC1,binding,competition with immobilised ligand,1 µM,100%
COc1ccc2c(c1)O[C@@H](c1ccc(OC)c(OC)c1)C[C@H]2NC(=O)C1(c2ccc3c(c2)OC(F)(F)O3)CC1,cell-free assay,competition with immobilised ligand,1 µM,88%
O=C(c1ccc(Nc2ncc(Cl)c(-c3ccc(Cl)s3)n2)cc1)N1CCC(N2CCCC2)CC1,binding,competition with immobilised ligand,1 µM,100%
O=C(NCC1CCOCC1)c1n[nH]cc1NC(=O)c1c(F)cccc1F,binding,competition with immobilised ligand,1 µM,83%
Cc1c(C(=O)O)cc(-c2ccc(C3CCNCC3)cc2)c2ccc(-c3ccc(C(F)(F)F)cc3)cc12,cell-free assay,competition with immobilised ligand,1 µM,100%
COc1ncc2cc3ccccc3nc2c1C#N,cell-free assay,competition with immobilised ligand,5 µM,98%
Cc1cnn2ncc(-c3ccnc(N(C)C)n3)c2c1,binding,,1 µM,100%
CCS(=O)(=O)c1cc2cc(C[C@](O)(CC(C)(C)c3ccc(F)cc3C(N)=O)C(F)(F)F)[nH]c2cn1,cell-free assay,competition with immobilised ligand,1 µM,93%
C[C@@H]1CCN(c2nccc(-c3cnn4ncccc34)n2)C1,binding,,1 µM,62%
c1cncc(-c2cccc(Nc3nccc(NC4CCCCC4)n3)c2)c1,binding,competition with immobilised ligand,10 µM,80%
CC1CCCN1c1nccc(-c2cnn3ncccc23)n1 (centres unmarked),binding,,1 µM,77%
O=C(NCCCN1CCOCC1)c1ccc(Nc2nccc(-c3cc4ccccc4s3)n2)cc1,binding,competition with immobilised ligand,1 µM,100%
